In ChEMBL document CHEMBL2429730, “C23 steroids from the venom of Bufo bufo gargarizans” (J Nat Prod, 2013):
Activity calls are given as the source filed them. The rule behind the calls is not given here.

Assays:
[1] = Cytotoxicity against KM mouse splenic lymphocytes; settings: Splenic lymphocyte
[2] = tested on: A549; assay: Cytotoxicity against human A549 cells after 24 hrs by MTT assay; type: functional, cell-based; settings: A549, 24 h
[3] = tested on: HepG2; assay: Cytotoxicity against human HepG2 cells after 24 hrs by MTT assay; type: functional, cell-based; settings: HepG2, 24 h
[4] = species: Sus scrofa; assay: Inhibition of Na(+)/K(+) ATPase in pig cerebral cortex assessed as release of inorganic phosphate at 50 uM after 15 mins by colorimetric method; type: tissue-based
[5] = Inhibition of Na(+)/K(+) ATPase in pig cerebral cortex assessed as release of inorganic phosphate after 15 mins by colorimetric method
[6] = Cytotoxicity against KM mouse splenic lymphocytes assessed as cell viability at 5 uM; design: species or system Splenic lymphocyte; settings: read-out: Activity
Summary of the method: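 Spleens from KM mice were homogenized in PBS and centrifuged. The pellet was red-cell-lysed for 5 min (Tris-base 2.6 g/L, NH4Cl 7.47 g/L, pH 7.2), then passed through a 300-mesh sieve. The resulting lymphocytes were tested by MTT assay, and survival rate was scored at 5 μM.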

inhibition [4] | SMILES | IC50 [1] [µM] | IC50 [2] [µM] | IC50 [3] [µM] | IC50 [5] [µM] | viability at 5 µM [6] [%]
 | C[C@@H]1O[C@@]12[C@@H]1O[C@@H]3C[C@H]2[C@@]2(C)CC[C@H]4[C@@H](CC[C@@H]5C[C@@H](O)CC[C@@]54C)[C@@]32O1 | > 100 | > 100 | > 100 |  | 
inactive | COC(=O)CCC(=O)C1=CC=C2[C@@H]3CC[C@@H]4C[C@@H](O)CC[C@]4(C)[C@H]3CC[C@]12C | > 100 | > 100 | > 100 |  | 
 | C/C=C(\C=O)[C@H]1[C@@H](OC(C)=O)[C@H]2O[C@]23[C@@H]2CC[C@@H]4C[C@@H](O)CC[C@]4(C)[C@H]2CC[C@]13C | > 100 | 45.6 | > 26.8 |  | 
 | C=CC1=CO[C@]23C[C@H](OC(C)=O)[C@H]1[C@@]2(C)CC[C@H]1[C@H]3CC[C@@H]2C[C@@H](O)CC[C@@]21C | > 100 | > 100 | 64.8 |  | 
inactive | C=CC1=CO[C@]23CC[C@H]1[C@@]2(C)CC[C@H]1[C@H]3CC[C@]2(O)C[C@@H](O)CC[C@]12C | 79.4 | > 100 | 68.7 |  | 
 | C[C@]12CC[C@H](O)C[C@H]1CC[C@@H]1[C@@H]2CC[C@]2(C)[C@@H](c3ccc(=O)oc3)CC[C@]12O [BUFALIN] |  | 0.6 | 0.6 | 0.011 | 100
 | C[C@]12CC[C@H](O)C[C@H]1CC[C@@H]1[C@@H]2CC[C@]2(C)[C@@H](c3ccc(=O)oc3)C[C@H]3O[C@]132 [BUFOGENIN] | > 100 | > 100 | 43.3 |  | 
 | CC(=O)O[C@H]1C[C@]2(O)[C@@H]3CC[C@@H]4C[C@@H](O)CC[C@]4(C)[C@H]3CC[C@]2(C)[C@H]1c1ccc(=O)oc1 [BUFOTALIN] |  | 0.9 | 0.5 |  | 100
 | CC(=O)O[C@H]1[C@H]2O[C@]23[C@@H]2CC[C@@H]4C[C@@H](O)CC[C@]4(C)[C@H]2CC[C@]3(C)[C@H]1c1ccc(=O)oc1 [CINOBUFAGIN] |  | 6.5 | 5.5 |  | 100
 | COc1cccc2c1C(=O)c1c(O)c3c(c(O)c1C2=O)C[C@@](O)(C(=O)CO)C[C@@H]3O[C@H]1C[C@H](N)[C@H](O)[C@H](C)O1 [DOXORUBICIN] |  | 0.1 |  |  | 
 | C[C@]12CC[C@H](O)C[C@@]1(O)CC[C@@H]1[C@@H]2CC[C@]2(C)[C@@H](c3ccc(=O)oc3)CC[C@]12O [TELOCINOBUFAGIN] |  | 3 | 2.4 |  | 100
